Data as given in ChEMBL document CHEMBL4513216, “Probing the Open Global Health Chemical Diversity Library for Multistage-Active Starting Points for Next-Generation Antimalarials” (ACS Infect Dis, 2020).

Assay: Toxicity liver stage against HepG2, at 10uM
Format: cell-based
Design: test concentration 10 uM, cell line HepG2-A16-CD81EGFP
Details: human, HepG2-A16-CD81EGFP cells; read-out: INHIBITION
Method in brief: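 Uninfected HepG2-A16-CD81EGFP cells, 3 × 10^3 per well, 1536-well, plated on prespotted compound at 10 μM final, parasite-free screening media added to match infected plates; puromycin 10 μM positive, DMSO 0.5% negative; run in parallel with 48 h PbLuc assay at 37 °C, 5% CO2; viability by CellTiter-Glo luminescence, normalized to controls.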

| SMILES | cytotoxicity at 10 µM [%] |
| --- | --- |
| Cc1cc2nc(CO[C@H]3CN(CC4CC4)C[C@H]3F)[nH]c2cc1C | 1.04 |
| CS(=O)(=O)Nc1ccc([C@H]2OCC(=O)N[C@@H]2CO)cc1 | -5.4 |
| O=C1N(Cc2cccnc2)C[C@H]2CN(C3CCOCC3)CCN12 | -9.7 |
| Nc1c(N2CCCC2)ncnc1N1CCOCC1 | 12.8 |
| CN1CCCCC12CCN(c1nncs1)C2 (stereo unspecified) | 7.1 |
| O=C(c1ncn2c1CNS(=O)(=O)c1ccccc1-2)N1CCCCC1 | 9.52 |
| Cc1cnc(N2CCC3(CC2)CC3CNC(=O)N(C)C)nc1 (stereo unspecified) | 8.82 |
| COCC1CN(Cc2ccoc2)Cc2cn(C)nc21 (stereo unspecified) | 7.55 |
| CCOCC1CN(S(=O)(=O)C2CC2)Cc2ncn(CC3CC3)c21 (stereo unspecified) | 4.44 |
| Cc1cccc(CN2CC3(CCN(C(N)=O)CC3)OCC2=O)n1 | 2.17 |
| CO[C@H]1CCN(S(=O)(=O)c2cn(C)cn2)[C@H]1Cc1ccncc1 | 9.43 |
| C[C@H]1C[C@@H]2CCN(C(=O)c3cnccn3)C[C@H]2O1 | 2.96 |
| O=C1COc2ccc(S(=O)(=O)NC3CC3)c3c2N1CCC3 | -16.7 |
| CC(=O)N1N=C(c2ccccc2)OC1C(=O)NCCC1=CCCCC1 (stereo unspecified) | 9.74 |
| Cc1nn(Cc2ccc(C(=O)NC3CCS(=O)(=O)C3)cc2)c(C)c1Br (stereo unspecified) | -3.71 |
| CCn1ccc(-c2nnc(SCC(=O)Nc3ccc(C)cc3)n2CC)n1 | 5.11 |
| CCN(CC)C(=O)c1nnsc1-c1ccccc1 | 1.88 |
| CCn1cc(CN(C)S(=O)(=O)c2cnn(C)c2)cn1 | 8.16 |
| Cc1nc(CN(C)C(=O)CN(C)C)nc2c1CCC(=O)N2CCC(C)C | -10.5 |
| Cc1cc(C)n(CCNCc2cc(-c3ccccc3)c[nH]c2=O)n1 | -2.47 |
| O=C(CCn1ccnc1)N1CC[C@H](Oc2cccc(F)c2)[C@@H](O)CC1 | -1.83 |
| CC(C)n1nccc1CN1Cc2nccn2CC1c1ccccc1 (stereo unspecified) | 5.38 |
| CN(C)c1ncc(I)c(C2CCCN2S(C)(=O)=O)n1 (stereo unspecified) | 3.8 |

| SMILES | cytotoxicity at 10 µM [%] |
| --- | --- |
| Cc1ccc(CC(=O)N2CCOC(c3ncc(CN(C)C)[nH]3)C2)s1 (stereo unspecified) | -3.47 |
| Cc1nc2c(c(NCCN3CCOCC3)n1)CCN(C)C2 | 4.09 |
| Cc1noc(C)c1CCC(=O)N[C@@H]1CC[C@@H](Oc2cccnc2)[C@@H]1O | -2.62 |
| Cc1cc(C)nc(C2CCCN2c2ccnc(C)n2)n1 (stereo unspecified) | -16.4 |
| Cc1nc[nH]c1CN1CCN(C2CCOCC2)CC(C(N)=O)C1 (stereo unspecified) | -19.5 |
| Cc1ccc(-n2c(SCC(=O)O)nnc2-c2cccc(C)c2)cc1 | -2.05 |
| CC(=O)N1CCC(Cc2cnc(C(=O)N3CCCC3)cn2)C1 (stereo unspecified) | -23.6 |
| O=S(=O)(N1CCCCC1)N1CCC(Oc2cnccn2)CC1 | -14.1 |
| CN(C)S(=O)(=O)N1CCN(Cc2ccnc(N3CCCC3)n2)CC1 | -4.42 |
| O=C(CN(Cc1cccs1)C1CCS(=O)(=O)C1)NCC1CCCCC1 (stereo unspecified) | 0.611 |
| CC(C)N(C(=O)c1ccnc(OCC(F)(F)F)c1)c1cccnc1 | 8.05 |
| Cc1nc2cc(NCc3cnn(C)c3)ccc2n1C | 13.1 |
| CCC1(CC)CC(=O)N(CC(O)c2ccc(Cl)cc2)C1=O (stereo unspecified) | 4.06 |
| CC(C)c1noc(CCNC(=O)NCC2COc3ccccc3O2)n1 (stereo unspecified) | 1.03 |
| CCN(Cc1ccc(N(C)C)cc1)S(=O)(=O)c1cc(Br)ccc1OC | 5.12 |
| CCS(=O)(=O)NCC(=O)N(C1CC1)C1Cc2ccccc2C1 | 4.25 |
| COC(=O)NCC(=O)NC1(C)CCc2ccccc2C1 (stereo unspecified) | 4.29 |
| COC1CCN(c2ccc(F)cc2CN(C)C(C)C(N)=O)CC1 (stereo unspecified) | 9.13 |
| CCc1ccc(C(COC)NC(=O)c2ccsc2)o1 (stereo unspecified) | 1.57 |
| O=C(OCc1ccccc1)c1cccc(NC(=O)C2COCCO2)c1 (stereo unspecified) | -0.488 |
| CNC(=O)CCS(=O)(=O)Cc1coc(-c2ccc(F)cc2)n1 | -3 |
| Cc1nn(CC(=O)N2CCCN(c3cccnn3)CC2)c(C)c1Cl | -1.2 |
| O=C(CCC(=O)N1CCCC1c1ccsc1)N1CCOCC1 (stereo unspecified) | -10.2 |

| SMILES | cytotoxicity at 10 µM [%] |
| --- | --- |
| Cc1cc2c(o1)CC(C)(C)CC2NC(=O)CNC(=O)C1CC1 (stereo unspecified) | 4.57 |
| COCc1noc(-c2nn(-c3ccc(F)cc3)c3c2CCC3)n1 | 2.87 |
| N#Cc1ccc(NCc2cccc(COC3CCOCC3)c2)nc1 | 32.4 |
| Cc1nc(NC(=O)N[C@H](CO)c2ccccc2)sc1C | -7.32 |
| c1cc(CN2CCSC3(CCCCC3)C2)no1 | 0.807 |
| CS(=O)(=O)c1nccn1CCOc1ccccc1F | 4.05 |
| COc1cccc(CNc2nnc(C(C)(C)C)o2)c1OC | -0.508 |
| CC(CO)N(C)C(=O)c1cn(-c2ccc(Br)cc2)cn1 (stereo unspecified) | -2.87 |
| OC1(CNC2CCN(c3ccccn3)CC2)CCc2ccccc21 (stereo unspecified) | -3.48 |
| CC(C)NC(=O)N1CCC2(CC(=O)N(c3cccc(F)c3)C2)C1 (stereo unspecified) | 3.46 |
| CCC1CN(C(=O)c2ncccc2O)CCC(=O)N1Cc1ccccc1 (stereo unspecified) | 3.2 |
| CCC(NC1CCN(C(=O)c2ccccc2)CC1)c1cccs1 (stereo unspecified) | -2.62 |
| Cc1nn(C)c2ncnc(NCC(O)CN3CCCCC3)c12 (stereo unspecified) | 1.2 |
| O=C(CC(F)(F)F)N1CCCC(c2nccn2Cc2ccncc2)C1 (stereo unspecified) | 3.22 |
| C[C@@H]1CN(C2CCN(c3ccccc3F)CC2)CC[C@]1(C)O | -5.32 |
| N[C@@H]1CC[C@@H](Nc2nccc(CCC(F)(F)F)n2)C1 | -3.73 |
| CCN(Cc1noc(C2CCC2)n1)C(=O)c1cnc2ccccc2c1 | 8.59 |
| COCCN1CCC(CNC(=O)Nc2ccc(F)c(Cl)c2)C1 (stereo unspecified) | 2.59 |
| Cc1cc(C(=O)N2CC(O)CO2)c2cccc(C)c2n1 (stereo unspecified) | 7.13 |
| CN(Cc1cccc(O)c1)C(=O)c1ccc(CCC(C)(C)O)cc1 | 3.58 |
| CCc1ccc2nc(-c3cnn(C)c3)cc(C(=O)N3CCCC3)c2c1 | 0.753 |
| CCc1ncc(S(C)(=O)=O)c(C2CCCNC2)n1 (stereo unspecified) | -14.2 |
| Cc1nc(CN(C)C(=O)C2CC(=O)N(c3cccc(O)c3)C2)cs1 (stereo unspecified) | -0.968 |

| SMILES | cytotoxicity at 10 µM [%] |
| --- | --- |
| C[C@@H]1CN(CCCOc2ccc(F)cc2)CC[C@@]1(O)C1CCOCC1 | -8.01 |
| O[C@@]1(CNCCCOc2cccnc2)CCCN2CCCC[C@@H]21 | 3.42 |
| Cc1c(C(C)N)cnn1-c1cccc2ccccc12 (stereo unspecified) | 10.7 |
| CCc1oc(C(=O)NC(C)c2ncn[nH]2)cc1CN1CCCC1 (stereo unspecified) | -5.92 |
| COCCn1ccnc1C1CCN(C(=O)CSc2nnc(C)o2)CC1 | -11.5 |
| Cc1cc(C)c(C#N)c(NCCSc2nncn2C)n1 | -1.01 |
| CN1C[C@@H](NC(=O)C(C)(C)C)C[C@H]1C(=O)NCc1ncc[nH]1 | 0.452 |
| CC(C)(C)N1CC(C(=O)NCc2nc(C3CCCCC3)no2)CC1=O (stereo unspecified) | 1.08 |
| CSc1ccc(C(=O)N2CCCC(Nc3ccc(F)cc3)C2)cc1 (stereo unspecified) | -11.4 |
| O=C(O)C(c1ccc2c(c1)OCCO2)N1CCC(N2CCSCC2)CC1 (stereo unspecified) | -1.1 |
| Cc1c(C(=O)N(C)C)cccc1N(C)S(C)(=O)=O | 8.19 |
| COCc1c(C(=O)NC2CCCC2)nnn1-c1ccc(C)cc1 | 5.97 |
| Cc1nc(C)n(C2CCCN(C(=O)CCOCC(C)C)C2)n1 (stereo unspecified) | -0.734 |
| Cc1nc(-c2ccccc2)n(CC(=O)NC2CCCC2)n1 | -0.248 |
| COc1ccccc1CNC(=O)CNCCn1cc(C)cn1 | -1.9 |
| O=C(CN1C=Nc2ccccc2S1(=O)=O)NCc1ccccc1 | -3.95 |
| Cc1ccc(C(=O)NC2CCN(CC(=O)N(C)c3ccccc3)CC2)o1 | -3.73 |
| Cc1cnc2c(S(=O)(=O)NCC3CC3)cccc2c1 | -2.87 |
| CCc1ncc2c(n1)CN(CC(=O)Nc1ccncc1)CC2 | 0.0264 |
| Cc1nccn1C1CCCN(C(=O)c2ccc3nnc(C)n3c2)C1 (stereo unspecified) | 2.01 |
| CC(C(=O)NC1CC1)N1CCN(Cc2ccn(C)c(=O)c2)CC1 (stereo unspecified) | -5.57 |
| N#CC1(C(=O)N2CCCN(c3nccs3)CC2)CCCC1 | -11.1 |
| CCOc1c(Cl)cc(/C=C/c2ncc(C(=O)O)s2)cc1OC | 3.91 |

| SMILES | cytotoxicity at 10 µM [%] |
| --- | --- |
| O=C(COCc1ccccc1)N1CCCC1c1noc(C2CC2)n1 (stereo unspecified) | -1.98 |
| Cc1nc(C2CCCN2C(=O)COCc2ccccc2)no1 (stereo unspecified) | -2.66 |
| Cc1noc(C2CCN(C(=O)c3cc(Br)ccc3F)CC2)n1 | -6.14 |
| CN(Cc1ccco1)C(=O)CN1CCCCC1Cn1cncn1 (stereo unspecified) | 3.61 |
| COC(=O)N1CCCN(C(=O)c2cccc3cccnc23)CC1 | 8.33 |
| CC1CN(CC(=O)N2CCCC2)CCN1c1ccc2nncn2n1 (stereo unspecified) | -5.46 |
| O=C(CN1CCCC(Cn2cncn2)C1)NCCOc1ccccc1 (stereo unspecified) | 5.61 |
| CC(C)c1nc(CCNC(=O)NCc2ccnc(N(C)C)c2)cs1 | -4.69 |
| CCc1nc(C2CCCN(C(=O)c3ccc(OC(C)C)nc3)C2)no1 (stereo unspecified) | 3.25 |
| CNC(=O)CN1CCC(NC(=O)N(C)Cc2cc(C)on2)CC1 | -0.626 |
| O=C(CC1CC2(CCN(CC3CC3)CC2)Oc2ccccc21)NC1CC1 (stereo unspecified) | 8.5 |
| CCC1=N[C@@]2(CC[C@@H]3CN(CC4CC4)C[C@@H]32)C(=O)N1CC | 6.56 |
| CN1CCCc2c1nc1c(c2N)CCCC1 | 11.2 |
| O=C(O)[C@]12CCCN(Cc3ccoc3)C[C@H]1CN(c1ncccn1)C2 | 7.37 |
| COCCN1CCO[C@@H]2CN(C(=O)NCc3ccccc3)CC[C@@H]2C1 | 3.23 |
| CN(C)C(=O)CO[C@H]1CN(Cc2cccc(C#N)c2)[C@@H]2COC[C@H]12 | 11.4 |
| CN(Cc1cn2c(n1)CN(C(=O)c1ccc[nH]1)CC2)Cc1ccco1 | -3.55 |
| CCC=C(C)C(=O)N1CSCC1C(=O)NC1=NCCS1 (stereo unspecified) | 11.8 |
| COc1cccc(C(=O)N2C[C@@H]3CC[C@H]2CN(Cc2cscn2)C3)c1 | 1.5 |
